# Laboratory results taken from ChEMBL document CHEMBL1149666, “Novel 1-(azacyclyl)-3-arylsulfonyl-1H-pyrrolo[2,3-b]pyridines as 5-HT6 agonists and antagonists” (Bioorg Med Chem, 2007).
# Legend:
# [1] = molecular target: T1, 5-hydroxytryptamine receptor 6 (Homo sapiens, UniProt P50406); experiment: Antagonist activity at human 5HT6 expressed in HeLa cells assessed as intracellular cAMP level by radioimmunoassay; format: functional, cell-based
# How it was run: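 Stably transfected h5-HT6 HeLa cells were washed in Krebs buffer and preincubated 5 min at 37 °C in Krebs with 500 μM IBMX. Test compound was then added at 0.1–10000 nM for 10 min at 37 °C. The reaction was stopped with 0.5 M perchloric acid, and intracellular cAMP was measured by scintillation proximity RIA. IC50 and Imax were determined in triplicate.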
# [2] = molecular target: T1, 5-hydroxytryptamine receptor 6; experiment: Displacement of [3H]LSD from cloned human 5HT6 expressed in HeLa cells; format: cell-based
# How it was run: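 Radioligand binding used [3H]-LSD on human-cloned 5-HT6 receptors stably transfected in HeLa cells. Ki values were determined in triplicate.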
# [3] = molecular target: T1, 5-hydroxytryptamine receptor 6; experiment: Agonist activity at human 5HT6 expressed in HeLa cells assessed as intracellular cAMP level by radioimmunoassay; format: functional, cell-based
# T1 sequence (P50406 whole entry): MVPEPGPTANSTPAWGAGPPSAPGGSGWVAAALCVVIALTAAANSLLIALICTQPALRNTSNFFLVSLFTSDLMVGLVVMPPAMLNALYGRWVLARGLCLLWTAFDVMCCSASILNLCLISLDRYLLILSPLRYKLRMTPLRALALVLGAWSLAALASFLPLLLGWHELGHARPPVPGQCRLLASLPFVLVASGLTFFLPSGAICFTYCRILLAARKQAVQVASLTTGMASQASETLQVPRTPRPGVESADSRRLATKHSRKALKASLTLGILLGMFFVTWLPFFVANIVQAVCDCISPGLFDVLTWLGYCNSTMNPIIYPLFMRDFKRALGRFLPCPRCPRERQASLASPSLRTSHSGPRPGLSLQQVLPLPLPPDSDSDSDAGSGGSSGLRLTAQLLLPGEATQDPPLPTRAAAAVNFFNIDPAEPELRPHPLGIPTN
SMILES,IC50 [1],Imax [1],Ki [2],%max [1],EC50 [3]
O=S(=O)(c1ccc(Cl)cc1)c1cn(C2CCCNC2)c2ncccc12 (configuration not stated),682 nM,76%,7.6 nM,,
O=S(=O)(c1ccc(Cl)cc1)c1cn(C2CCNC2)c2ncccc12 (configuration not stated),340 nM,,5.5 nM,94%,
O=S(=O)(c1cc(Cl)cc(Cl)c1)c1cn(C2CCCNC2)c2ncccc12 (configuration not stated),,,6.1 nM,,297 nM
O=S(=O)(c1cn(C2CCNC2)c2ncccc12)c1cccc2cccnc12 (configuration not stated),643 nM,,5.7 nM,100%,
O=S(=O)(c1cn(C2CCNC2)c2ncccc12)c1c(Cl)nc2sccn12 (configuration not stated),,,,,80 nM
CN1CCCC(n2cc(S(=O)(=O)c3c(Cl)nc4sccn34)c3cccnc32)C1 (configuration not stated),,,2 nM,,25 nM
O=S(=O)(c1cccc(Br)c1)c1cn(C2CCNC2)c2ncccc12 (configuration not stated),,,1.3 nM,,35 nM
CCN1CCCC(n2cc(S(=O)(=O)c3ccccc3)c3cccnc32)C1 (configuration not stated),26 nM,58%,3.6 nM,,
CCN1CCC(n2cc(S(=O)(=O)c3c(Cl)nc4sccn34)c3cccnc32)C1 (configuration not stated),10 nM,,1.4 nM,,
CC(C)N1CCCC(n2cc(S(=O)(=O)c3cccc(Br)c3)c3cccnc32)C1 (configuration not stated),492 nM,77%,9.4 nM,,
CN1CCCC(n2cc(S(=O)(=O)c3cc(Cl)cc(Cl)c3)c3cccnc32)C1 (configuration not stated),,,3.9 nM,,38.7 nM
CN1CCC(n2cc(S(=O)(=O)c3ccccc3)c3cccnc32)C1 (configuration not stated),,,2.5 nM,,2030 nM
CN1CCC(n2cc(S(=O)(=O)c3cccc(Br)c3)c3cccnc32)C1 (configuration not stated),23 nM,,0.9 nM,98%,
O=S(=O)(c1cccc(F)c1)c1cn(C2CCNC2)c2ncccc12 (configuration not stated),,,2.7 nM,,278 nM
O=S(=O)(c1ccc(C(F)(F)F)cc1)c1cn(C2CCCNC2)c2ncccc12 (configuration not stated),,,12 nM,,414 nM
O=S(=O)(c1ccccc1F)c1cn(C2CCNC2)c2ncccc12 (configuration not stated),50 nM,,2 nM,100%,
CN1CCCC(n2cc(S(=O)(=O)c3ccc(Cl)s3)c3cccnc32)C1 (configuration not stated),,,1.9 nM,,71 nM
O=S(=O)(c1cccc(Cl)c1)c1cn(C2CCCNC2)c2ncccc12 (configuration not stated),,,1.3 nM,,30 nM
CN1CCCC(n2cc(S(=O)(=O)c3cccc(C(F)(F)F)c3)c3cccnc32)C1 (configuration not stated),,,2.1 nM,,49 nM
CC(C)N1CCCC(n2cc(S(=O)(=O)c3cccc(F)c3)c3cccnc32)C1 (configuration not stated),,,3.4 nM,,172 nM
CN1CCC(n2cc(S(=O)(=O)c3ccc(Cl)cc3)c3cccnc32)C1 (configuration not stated),95 nM,,4.2 nM,98%,
CN1CCCC(n2cc(S(=O)(=O)c3ccc(Cl)cc3)c3cccnc32)C1 (configuration not stated),28 nM,63%,11.5 nM,,
O=S(=O)(c1cccc(Cl)c1)c1cn(C2CCNC2)c2ncccc12 (configuration not stated),,,1.5 nM,,1680 nM
CCN1CCC(n2cc(S(=O)(=O)c3cccc(Cl)c3)c3cccnc32)C1 (configuration not stated),120 nM,,3.3 nM,93%,
CCN1CCC(n2cc(S(=O)(=O)c3cccc(F)c3)c3cccnc32)C1 (configuration not stated),132 nM,,8.3 nM,89%,

SMILES,IC50 [1],Imax [1],Ki [2],%max [1],EC50 [3]
O=S(=O)(c1ccccc1Cl)c1cn(C2CCCNC2)c2ncccc12 (configuration not stated),,,3.7 nM,,50 nM
CC(C)N1CCCC(n2cc(S(=O)(=O)c3c(Cl)nc4sccn34)c3cccnc32)C1 (configuration not stated),8 nM,,1.7 nM,,
O=S(=O)(c1ccc(F)cc1)c1cn(C2CCNC2)c2ncccc12 (configuration not stated),,,8.5 nM,,1650 nM
CCN1CCCC(n2cc(S(=O)(=O)c3ccc(Cl)cc3)c3cccnc32)C1 (configuration not stated),70 nM,71%,33.5 nM,,
CC(C)N1CCCC(n2cc(S(=O)(=O)c3ccc(Cl)cc3)c3cccnc32)C1 (configuration not stated),338 nM,74%,11.1 nM,,
CN1CCC(n2cc(S(=O)(=O)c3c(Cl)nc4sccn34)c3cccnc32)C1 (configuration not stated),26 nM,,0.8 nM,,
CCN1CCC(n2cc(S(=O)(=O)c3ccccc3)c3cccnc32)C1 (configuration not stated),56 nM,,11 nM,75%,
O=S(=O)(c1ccc(Cl)s1)c1cn(C2CCCNC2)c2ncccc12 (configuration not stated),,,1.2 nM,,98 nM
O=S(=O)(c1cccc(Br)c1)c1cn(C2CCCNC2)c2ncccc12 (configuration not stated),,,3.8 nM,,72 nM
CN1CCC(n2cc(S(=O)(=O)c3cccc(Cl)c3)c3cccnc32)C1 (configuration not stated),142 nM,,1.5 nM,85%,
CCN1CCCC(n2cc(S(=O)(=O)c3cc(Cl)cc(Cl)c3)c3cccnc32)C1 (configuration not stated),,,13.5 nM,,67 nM
O=S(=O)(c1ccc(Br)cc1)c1cn(C2CCNC2)c2ncccc12 (configuration not stated),135 nM,,4.3 nM,96%,
CN1CCCC(n2cc(S(=O)(=O)c3cccc(F)c3)c3cccnc32)C1 (configuration not stated),,,4.7 nM,,306 nM
CN1CCC(n2cc(S(=O)(=O)c3ccccc3F)c3cccnc32)C1 (configuration not stated),186 nM,,5.6 nM,69%,
CCN1CCCC(n2cc(S(=O)(=O)c3c(Cl)nc4sccn34)c3cccnc32)C1 (configuration not stated),,,0.7 nM,,34 nM
CN1CCC(n2cc(S(=O)(=O)c3ccc(F)cc3)c3cccnc32)C1 (configuration not stated),213 nM,,5 nM,85%,
O=S(=O)(c1cccc(F)c1)c1cn(C2CCCNC2)c2ncccc12 (configuration not stated),,,2.4 nM,,67 nM
CCN1CCCC(n2cc(S(=O)(=O)c3ccc(Cl)s3)c3cccnc32)C1 (configuration not stated),,,3.2 nM,,50 nM
O=S(=O)(c1cccc(C(F)(F)F)c1)c1cn(C2CCNC2)c2ncccc12 (configuration not stated),,,1.3 nM,,520 nM
O=S(=O)(c1cccc(C(F)(F)F)c1)c1cn(C2CCCNC2)c2ncccc12 (configuration not stated),,,4.6 nM,,273 nM
CN1CCC(n2cc(S(=O)(=O)c3ccccc3Cl)c3cccnc32)C1 (configuration not stated),91 nM,,2.2 nM,91%,
O=S(=O)(c1cn(C2CCCNC2)c2ncccc12)c1c(Cl)nc2sccn12 (configuration not stated),,,0.7 nM,,66 nM
O=S(=O)(c1ccccc1F)c1cn(C2CCCNC2)c2ncccc12 (configuration not stated),50 nM,100%,2 nM,,
O=S(=O)(c1ccccc1)c1cn(C2CCCNC2)c2ncccc12 (configuration not stated),,,4.9 nM,,47 nM
